Reference: ChEMBL document CHEMBL5705905, “Pharmacological targeting of kinases MST1 and MST2 augments tissue repair and regeneration” (Sci Transl Med, 2016)
Activity calls are given as the source filed them. The calls are words filed in the database; no cut-off is given here.

What was measured:
[1] = molecular target: Activin receptor type-1 (Homo sapiens) (UniProt Q04771); experiment: Inhibition of ACVR1 (unknown origin) assessed as remaining activity at 1 uM by Kinome scan method relative to control
Method in brief: (§1)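 Active-site-dependent competition-binding (KINOMEscan) panel of 468 kinases, test compound at 1 μM (from a 10 mM DMSO stock). Read-out is ctrl% = (test signal − positive control signal)/(negative control signal − positive control signal) × 100. DMSO is the negative control (100%) and a control compound is the positive control (0%). Lower ctrl% means tighter binding.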

[2] = molecular target: Activin receptor type-1B (Homo sapiens) (UniProt P36896); experiment: Inhibition of ACVR1B (unknown origin) assessed as remaining activity at 1 uM by Kinome scan method relative to control; method in brief: as §1
[3] = molecular target: Serine/threonine-protein kinase BRSK1 (Homo sapiens) (UniProt Q8TDC3); experiment: Inhibition of BRSK1 (unknown origin) assessed as remaining activity at 1 uM by Kinome scan method relative to control; method in brief: as §1
Chain of Serine/threonine-protein kinase BRSK1 (Homo sapiens) (Q8TDC3 whole entry): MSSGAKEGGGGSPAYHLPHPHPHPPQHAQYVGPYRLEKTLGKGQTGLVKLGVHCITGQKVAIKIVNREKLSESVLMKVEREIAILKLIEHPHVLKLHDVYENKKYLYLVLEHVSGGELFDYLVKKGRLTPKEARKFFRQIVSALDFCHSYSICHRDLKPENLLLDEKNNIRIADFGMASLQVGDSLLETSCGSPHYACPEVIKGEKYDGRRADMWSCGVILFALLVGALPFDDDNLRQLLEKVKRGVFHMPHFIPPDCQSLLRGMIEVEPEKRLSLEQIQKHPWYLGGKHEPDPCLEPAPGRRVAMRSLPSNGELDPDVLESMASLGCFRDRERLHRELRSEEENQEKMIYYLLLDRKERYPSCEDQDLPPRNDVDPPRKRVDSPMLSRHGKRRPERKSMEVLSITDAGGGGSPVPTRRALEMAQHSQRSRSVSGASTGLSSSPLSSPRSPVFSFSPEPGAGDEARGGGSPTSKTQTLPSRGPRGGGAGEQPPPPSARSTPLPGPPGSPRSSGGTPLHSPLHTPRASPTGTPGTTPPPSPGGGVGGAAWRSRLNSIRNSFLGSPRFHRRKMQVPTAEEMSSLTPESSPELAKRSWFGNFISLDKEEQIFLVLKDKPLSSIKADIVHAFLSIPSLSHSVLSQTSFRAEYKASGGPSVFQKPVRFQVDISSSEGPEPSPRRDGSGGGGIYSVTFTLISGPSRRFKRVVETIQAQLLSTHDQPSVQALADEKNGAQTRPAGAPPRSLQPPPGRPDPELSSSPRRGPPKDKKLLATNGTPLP

[4] = molecular target: Calcium/calmodulin-dependent protein kinase type II subunit beta (Homo sapiens) (UniProt Q13554); experiment: Inhibition of CAMK2B (unknown origin) assessed as remaining activity at 1 uM by Kinome scan method relative to control
Method in brief: (§2)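 Active-site-dependent competition-binding profiling (KINOMEscan) at 1 μM against a 468-kinase panel; compound supplied from a 10 mM DMSO stock. Read-out is ctrl% = (test signal − positive control signal)/(negative control signal − positive control signal) × 100. DMSO is the negative control (100%) and a control compound the positive control (0%). Lower ctrl% means tighter binding.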

[5] = molecular target: Cyclin-dependent kinase 11A (Homo sapiens) (UniProt Q9UQ88); experiment: Inhibition of CDC2L2 (unknown origin) assessed as remaining activity at 1 uM by Kinome scan method relative to control; method in brief: as §2
[6] = molecular target: Ephrin type-A receptor 2 (Homo sapiens) (UniProt P29317); experiment: Inhibition of EPHA2 (unknown origin) assessed as remaining activity at 1 uM by Kinome scan method relative to control
[7] = molecular target: Tyrosine-protein kinase HCK (Homo sapiens) (UniProt P08631); experiment: Inhibition of HCK (unknown origin) assessed as remaining activity at 1 uM by Kinome scan method relative to control
Chain of Tyrosine-protein kinase HCK (Homo sapiens) (P08631 2-526 limits assumed): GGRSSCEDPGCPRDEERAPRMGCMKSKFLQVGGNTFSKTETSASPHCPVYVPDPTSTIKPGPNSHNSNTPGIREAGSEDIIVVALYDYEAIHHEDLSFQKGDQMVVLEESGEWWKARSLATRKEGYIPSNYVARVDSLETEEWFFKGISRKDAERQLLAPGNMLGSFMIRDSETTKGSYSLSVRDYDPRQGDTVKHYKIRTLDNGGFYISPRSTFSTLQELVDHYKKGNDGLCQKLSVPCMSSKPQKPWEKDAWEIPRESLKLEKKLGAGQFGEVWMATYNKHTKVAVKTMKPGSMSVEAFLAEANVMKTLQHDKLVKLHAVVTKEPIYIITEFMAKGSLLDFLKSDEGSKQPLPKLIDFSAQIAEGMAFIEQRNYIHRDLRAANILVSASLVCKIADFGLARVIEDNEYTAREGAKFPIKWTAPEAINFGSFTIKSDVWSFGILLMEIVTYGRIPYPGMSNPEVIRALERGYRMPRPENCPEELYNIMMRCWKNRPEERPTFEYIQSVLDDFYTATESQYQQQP

[8] = molecular target: Mitogen-activated protein kinase 8 (Homo sapiens) (UniProt P45983); experiment: Inhibition of JNK1 (unknown origin) assessed as remaining activity at 1 uM by Kinome scan method relative to control
[9] = molecular target: LIM domain kinase 1 (Homo sapiens) (UniProt P53667); experiment: Inhibition of LIMK1 (unknown origin) assessed as remaining activity at 1 uM by Kinome scan method relative to control
Chain of LIM domain kinase 1 (Homo sapiens) (P53667 whole entry, looked up, the tested form may be a part): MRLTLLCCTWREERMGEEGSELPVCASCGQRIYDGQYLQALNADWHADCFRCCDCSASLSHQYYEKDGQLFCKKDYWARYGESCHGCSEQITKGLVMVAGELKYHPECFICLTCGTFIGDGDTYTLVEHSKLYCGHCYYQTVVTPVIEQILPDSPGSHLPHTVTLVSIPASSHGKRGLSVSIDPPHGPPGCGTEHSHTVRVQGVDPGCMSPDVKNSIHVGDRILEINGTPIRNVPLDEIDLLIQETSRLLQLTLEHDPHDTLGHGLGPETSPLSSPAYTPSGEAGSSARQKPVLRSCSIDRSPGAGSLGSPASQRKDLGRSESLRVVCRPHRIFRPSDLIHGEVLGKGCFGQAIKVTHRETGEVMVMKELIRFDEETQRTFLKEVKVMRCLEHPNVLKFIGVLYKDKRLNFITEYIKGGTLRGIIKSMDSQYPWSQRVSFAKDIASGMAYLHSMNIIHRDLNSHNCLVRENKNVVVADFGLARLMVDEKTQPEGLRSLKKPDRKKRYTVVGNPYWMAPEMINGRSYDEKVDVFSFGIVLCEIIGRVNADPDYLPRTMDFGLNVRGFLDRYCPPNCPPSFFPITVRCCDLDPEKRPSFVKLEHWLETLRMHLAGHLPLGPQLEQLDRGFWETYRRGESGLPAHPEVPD

[10] = molecular target: MAP kinase-activated protein kinase 2 (Homo sapiens) (UniProt P49137); experiment: Inhibition of MAPKAPK2 (unknown origin) assessed as remaining activity at 1 uM by Kinome scan method relative to control
Chain of MAP kinase-activated protein kinase 2 (Homo sapiens) (P49137 whole entry, looked up): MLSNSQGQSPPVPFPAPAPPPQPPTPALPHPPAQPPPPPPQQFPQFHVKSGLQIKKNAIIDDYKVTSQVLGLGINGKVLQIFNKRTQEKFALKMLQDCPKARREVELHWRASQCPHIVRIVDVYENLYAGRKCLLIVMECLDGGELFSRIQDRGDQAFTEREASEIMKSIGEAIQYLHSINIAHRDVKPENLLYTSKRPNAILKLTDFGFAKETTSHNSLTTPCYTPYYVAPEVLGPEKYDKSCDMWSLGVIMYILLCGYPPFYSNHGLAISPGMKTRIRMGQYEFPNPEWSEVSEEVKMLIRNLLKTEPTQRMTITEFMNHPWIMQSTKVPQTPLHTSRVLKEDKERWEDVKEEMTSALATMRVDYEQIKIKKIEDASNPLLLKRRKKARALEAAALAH

[11] = molecular target: Microtubule-associated serine/threonine-protein kinase 1 (Homo sapiens) (UniProt Q9Y2H9); experiment: Inhibition of MAST1 (unknown origin) assessed as remaining activity at 1 uM by Kinome scan method relative to control
[12] = molecular target: Serine/threonine-protein kinase Nek6 (Homo sapiens) (UniProt Q9HC98); experiment: Inhibition of NEK6 (unknown origin) assessed as remaining activity at 1 uM by Kinome scan method relative to control
[13] = molecular target: Serine/threonine-protein kinase NIM1 (Homo sapiens) (UniProt Q8IY84); experiment: Inhibition of NIM1 (unknown origin) assessed as remaining activity at 1 uM by Kinome scan method relative to control
Chain of Serine/threonine-protein kinase NIM1 (Homo sapiens) (Q8IY84 whole entry): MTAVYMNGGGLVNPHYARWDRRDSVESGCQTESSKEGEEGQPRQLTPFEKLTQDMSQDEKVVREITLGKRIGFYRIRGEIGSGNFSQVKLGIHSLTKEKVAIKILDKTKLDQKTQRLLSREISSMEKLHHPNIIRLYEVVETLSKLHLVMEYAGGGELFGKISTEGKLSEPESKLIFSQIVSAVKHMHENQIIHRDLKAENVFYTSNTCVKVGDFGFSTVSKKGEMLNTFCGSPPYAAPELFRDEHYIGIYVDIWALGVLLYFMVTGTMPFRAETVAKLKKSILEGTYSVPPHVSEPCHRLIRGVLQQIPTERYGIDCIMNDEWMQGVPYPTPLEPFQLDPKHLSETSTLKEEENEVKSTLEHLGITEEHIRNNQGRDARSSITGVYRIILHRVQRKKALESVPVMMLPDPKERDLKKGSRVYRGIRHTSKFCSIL

[14] = molecular target: Serine/threonine-protein kinase PAK 2 (Homo sapiens) (UniProt Q13177); experiment: Inhibition of PAK2 (unknown origin) assessed as remaining activity at 1 uM by Kinome scan method relative to control
[15] = molecular target: Membrane-associated tyrosine- and threonine-specific cdc2-inhibitory kinase (Homo sapiens) (UniProt Q99640); experiment: Inhibition of PKMYT1 (unknown origin) assessed as remaining activity at 1 uM by Kinome scan method relative to control
[16] = molecular target: Protein kinase C theta type (Homo sapiens) (UniProt Q04759); experiment: Inhibition of PRKCQ (unknown origin) assessed as remaining activity at 1 uM by Kinome scan method relative to control
[17] = molecular target: Ribosomal protein S6 kinase alpha-4 (Homo sapiens) (UniProt O75676); experiment: Inhibition of C-terminal kinase domain RPS6KA4 (unknown origin) assessed as remaining activity at 1 uM by Kinome scan method relative to control; method in brief: as §1
[18] = molecular target: Ribosomal protein S6 kinase alpha-1 (Homo sapiens) (UniProt Q15418); experiment: Inhibition of C-terminal kinase domain RSK1 (unknown origin) assessed as remaining activity at 1 uM by Kinome scan method relative to control; method in brief: as §1
[19] = molecular target: Ribosomal protein S6 kinase alpha-2 (Homo sapiens) (UniProt Q15349); experiment: Inhibition of N-terminal kinase domain RSK3 (unknown origin) assessed as remaining activity at 1 uM by Kinome scan method relative to control
[20] = molecular target: Ribosomal protein S6 kinase alpha-6 (Homo sapiens) (UniProt Q9UK32); experiment: Inhibition of C-terminal kinase domain RSK4 (unknown origin) assessed as remaining activity at 1 uM by Kinome scan method relative to control; method in brief: as §1
Chain of Ribosomal protein S6 kinase alpha-6 (Homo sapiens) (Q9UK32 whole entry, the tested form may be a part): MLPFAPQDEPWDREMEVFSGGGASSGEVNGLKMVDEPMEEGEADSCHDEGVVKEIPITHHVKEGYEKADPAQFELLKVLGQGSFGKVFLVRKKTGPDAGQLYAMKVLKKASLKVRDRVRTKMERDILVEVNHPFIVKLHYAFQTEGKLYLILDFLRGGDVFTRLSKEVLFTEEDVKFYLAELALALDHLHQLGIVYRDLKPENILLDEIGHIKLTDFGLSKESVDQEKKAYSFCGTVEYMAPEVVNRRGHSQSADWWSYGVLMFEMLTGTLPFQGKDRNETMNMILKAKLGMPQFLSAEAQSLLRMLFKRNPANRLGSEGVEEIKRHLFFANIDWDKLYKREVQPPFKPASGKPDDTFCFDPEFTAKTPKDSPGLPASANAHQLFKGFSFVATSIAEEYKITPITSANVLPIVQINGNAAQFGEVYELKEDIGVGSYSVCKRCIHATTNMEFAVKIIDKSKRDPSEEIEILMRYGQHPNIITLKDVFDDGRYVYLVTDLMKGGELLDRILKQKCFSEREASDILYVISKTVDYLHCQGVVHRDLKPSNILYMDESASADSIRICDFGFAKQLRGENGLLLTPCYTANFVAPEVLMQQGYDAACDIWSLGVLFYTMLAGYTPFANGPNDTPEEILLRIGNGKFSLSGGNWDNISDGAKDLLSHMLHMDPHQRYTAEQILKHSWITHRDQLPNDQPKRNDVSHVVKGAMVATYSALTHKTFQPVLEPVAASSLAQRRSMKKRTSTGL

[21] = molecular target: Serine/threonine-protein kinase 16 (Homo sapiens) (UniProt O75716); experiment: Inhibition of STK16 (unknown origin) assessed as remaining activity at 1 uM by Kinome scan method relative to control
Chain of Serine/threonine-protein kinase 16 (Homo sapiens) (O75716 whole entry): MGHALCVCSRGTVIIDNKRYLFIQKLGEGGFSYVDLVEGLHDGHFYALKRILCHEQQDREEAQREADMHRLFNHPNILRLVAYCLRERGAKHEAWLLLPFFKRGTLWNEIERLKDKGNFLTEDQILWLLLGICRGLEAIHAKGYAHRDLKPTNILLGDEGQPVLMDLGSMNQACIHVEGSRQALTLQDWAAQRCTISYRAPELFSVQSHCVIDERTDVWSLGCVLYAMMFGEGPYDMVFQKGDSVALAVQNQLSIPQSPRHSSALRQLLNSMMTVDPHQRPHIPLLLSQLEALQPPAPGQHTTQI

[22] = molecular target: TGF-beta receptor type-1 (Homo sapiens) (UniProt P36897); experiment: Inhibition of TGFBR1 (unknown origin) assessed as remaining activity at 1 uM by Kinome scan method relative to control
[23] = molecular target: Wee1-like protein kinase 2 (Homo sapiens) (UniProt P0C1S8); experiment: Inhibition of WEE2 (unknown origin) assessed as remaining activity at 1 uM by Kinome scan method relative to control
Chain of Wee1-like protein kinase 2 (Homo sapiens) (P0C1S8 whole entry, looked up): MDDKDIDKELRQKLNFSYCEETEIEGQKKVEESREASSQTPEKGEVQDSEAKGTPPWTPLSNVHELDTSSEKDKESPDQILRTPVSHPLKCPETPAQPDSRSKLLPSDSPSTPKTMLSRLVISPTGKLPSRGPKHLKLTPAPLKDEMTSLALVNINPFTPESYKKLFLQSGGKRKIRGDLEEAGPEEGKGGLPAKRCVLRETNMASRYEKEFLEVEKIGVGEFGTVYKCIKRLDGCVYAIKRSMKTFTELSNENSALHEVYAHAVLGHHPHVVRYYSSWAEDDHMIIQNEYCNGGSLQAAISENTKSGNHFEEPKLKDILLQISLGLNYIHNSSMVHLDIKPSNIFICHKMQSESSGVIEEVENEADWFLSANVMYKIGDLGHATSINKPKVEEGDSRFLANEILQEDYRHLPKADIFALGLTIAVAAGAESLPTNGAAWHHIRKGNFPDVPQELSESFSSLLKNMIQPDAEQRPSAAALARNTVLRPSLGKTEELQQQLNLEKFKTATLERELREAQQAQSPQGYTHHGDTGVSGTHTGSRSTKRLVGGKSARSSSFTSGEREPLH

Aurora kinase A = Aurora kinase A (Homo sapiens, UniProt O14965); experiment: Binding affinity to AURKA (unknown origin) assessed as dissociation constant
Chain of Aurora kinase A (O14965 whole entry): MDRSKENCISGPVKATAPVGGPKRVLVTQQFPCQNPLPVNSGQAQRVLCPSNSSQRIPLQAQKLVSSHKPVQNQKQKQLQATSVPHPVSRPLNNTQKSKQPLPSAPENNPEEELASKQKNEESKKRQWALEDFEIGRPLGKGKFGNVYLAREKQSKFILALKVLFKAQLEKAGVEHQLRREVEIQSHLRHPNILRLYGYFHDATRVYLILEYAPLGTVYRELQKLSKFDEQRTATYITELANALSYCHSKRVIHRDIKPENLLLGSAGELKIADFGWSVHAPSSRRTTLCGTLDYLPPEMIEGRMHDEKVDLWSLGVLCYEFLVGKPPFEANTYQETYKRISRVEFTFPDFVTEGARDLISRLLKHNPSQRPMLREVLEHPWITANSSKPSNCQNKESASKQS

[24] = molecular target: Tyrosine-protein kinase JAK1 (Homo sapiens, UniProt P23458); experiment: Binding affinity to JAK1 JH2domain-pseudokinase (unknown origin) assessed as dissociation constant
Primary hepatocyte = experiment: Inhibition of MST1/2 (unknown origin) in mouse Primary hepatocyte cells assessed as H2O2 stimulated MOB1 phosphorylation level at 1 to 3 uM by immunoblot analysis; format: cell-based; details: dose 1-3 µM
[25] = MRT (0 to infinity) in male Sprague-Dawley rat at 5 mg/kg, iv measured for 24 hrs by LC-MS/MS analysis; format: ADME, organism-based; details: in vivo
[26] = Acute toxicity in wild-type mouse assessed as CK19-positive cells at 1 mg/kg,ip administrated daily for 2 months and after 2 weeks drug withdrawal by H and E staining based immunohistochemical analysis; format: organism-based; details: in vivo, 1460 h
Method in brief: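 Wild-type mice dosed 1 mg/kg i.p. daily for 2 months (vehicle 0.1% citric acid aqueous solution with 20% Kolliphor HS 15), or dosed and then withdrawn 2 weeks. Liver sections given H&E and IHC for CK19 and BrdU; positive cells counted, n = 3; means ± SD, Student's t test.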

Compound `CN1C(=O)c2sccc2N(C)c2nc(Nc3ccc(S(N)(=O)=O)cc3)ncc21` has an Activity [1] of 91%, an Activity [2] of 76% and an Activity [3] of 96%. It also gave an Activity [4] of 73%, an Activity [5] of 97% and an Activity [6] of 99%. The Activity [7] was 100%, the Activity [8] was 81% and the Activity [9] was 96%. For the same compound, the Activity [10] was 91%, the Activity [11] was 80% and the Activity [12] was 97%. The Activity [13] was 61%, the Activity [14] was 84% and the Activity [15] was 100%. The Activity [16] was 99%, the Activity [17] was 69% and the Activity [18] was 100%. For the same compound, the Activity [19] was 97%, the Activity [20] was 93% and the Activity [21] was 50%. The Activity [22] was 92%, the Activity [23] was 91% and the Kd (Aurora kinase A) was 13 nM. For the same compound, the Kd [24] was 22 nM, the inhibition (Primary hepatocyte) was “Active” and the MRT inf [25] was 1.36 h. The Activity [26] was “Non-Toxic”.
